# Rows were chosen to be rich in hits. Some 2.9% of all compounds tested hit in one or more screens of this group.
# Runt-CBFb FRET – inhibitors of human RUNX1 Runt domain binding to CBFb | AID 1496 | inhibition, % at 20 µM | 220,000 compounds, 0.46% hits | Cerulean-Runt/Venus-CBFb FRET ratio 530/480, 1 h | Q01196+Q13951;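 active = inhibition over about 50% at 20 µM in the single-dose screen, limit read from the data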;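 note: 0% = DMSO wells and 100% = excess unlabeled CBFb competitor control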
#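 Buffer or medium: Tris pH 7.5 buffer with BSA. Assay system: Cerulean-labeled Runt domain protein. Amount: each fluorescent fusion protein 100 nM. Read-out basis: loss of energy transfer signal. Incubation: 1 h compound exposure, room temperature. Probe or stimulus: Venus-CBFb binding partner, 100 nM. Detection: FRET, excitation 422 nm, emission at 530 and 480 nm.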
# Runt-SMMHC FRET – Runt domain-CBFb-SMMHC interaction inhibition; 220,000 compounds, 0.74% hits; inhibition, % at 20 µM; Cerulean-Runt/Venus-CBFb-SMMHC FRET ratio 530/480, 1 h;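 active = mean inhibition across duplicate retests at 20 µM reaching about 50%, limit read from the data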;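 note: 0% = DMSO wells and 100% = wells with excess untagged CBFb-SMMHC; inhibitors lower the FRET ratio by blocking Runt binding to CBFb-SMMHC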
# PfM18AAP inh-1 – PfM18AAP enzyme inhibition | inhibition, % at 7.35 µM | 290,000 compounds, 1.2% hits | recombinant PfM18AAP, H-Glu-NHMec fluorogenic cleavage;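 active = inhibition above the campaign mean inhibition over all tested compounds plus 3 SD, cut at about 28% in these data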;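 note: 0% = plate median of test compound wells and 100% = 2 mM ZnCl2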
# RanGTP-Imp inh – inhibitors of RanGTP-importin-beta interaction, primary screen, biochemical, FRET, CFP-Ran, YFP-importin-beta, homogeneous | cell-free CFP-Ran/YFP-importin-beta FRET ratio | inhibition, % (no concentration beside the values) | 300,000 compounds, 1.1% hits;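 active = more than half of the replicate wells show a fall in the fluorescence ratio signal beyond about 16%, limit read from the data, passing the limit was not always enough; inconclusive = exactly half of the replicate wells pass the set limit; inactive = fewer than half of replicates pass the limit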;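 note: 0% = DMSO wells and 100% = Ran loaded with GDP instead of GTP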
# Hck Nef HTS – blocks Nef-activated human Hck kinase. P08631. Recombinant Hck-YEEI plus Nef, Z-Lyte FRET kinase assay. inhibition, % at 20 µM. 220,000 compounds, 0.68% hits;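 active = Hck-Nef kinase inhibition above about 50%, limit read from the data; inactive = inhibition below that limit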;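 note: 0% = DMSO with Hck plus Nef and 100% = Hck alone without Nef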
# RBBP9 inh – inhibitors of human serine hydrolase RBBP9; O75884; inhibition, % at 7.94 µM; recombinant RBBP9, FP-Rh probe fluorescence polarization; 220,000 compounds, 0.2% hits;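 active = inhibition above the campaign mean of all tested compounds plus 3 SD, cut at about 14% in these data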;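 note: plate controls were DMSO wells with RBBP9 for no effect and wells lacking RBBP9 protein for full effect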
# Target sequence (O75884 whole entry, looked up): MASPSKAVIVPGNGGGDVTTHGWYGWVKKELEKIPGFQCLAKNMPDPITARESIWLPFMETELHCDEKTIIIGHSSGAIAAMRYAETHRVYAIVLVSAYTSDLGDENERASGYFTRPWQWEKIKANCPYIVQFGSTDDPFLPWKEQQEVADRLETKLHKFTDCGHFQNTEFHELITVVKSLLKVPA
#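 Assay system: recombinant human RBBP9; Reagent: Serine-hydrolase probe FP-Rh, 375 nM pre-mixing; Doses: 7.94 µM single dose, 0.794% DMSO; Incubation: 30 min then 45 min, 25 °C; Detection: fluorescence polarization (mP), excitation 525 nm, emission 598 nm; Evaluation: percent inhibition from mP, scaled between DMSO and no-protein wells.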
# PfM18AAP inh-2 – confirmation of Plasmodium falciparum M18 aspartyl aminopeptidase inhibitors; AID 2170; recombinant PfM18AAP, H-Glu-NHMec fluorogenic cleavage; inhibition, % at 7.35 µM; shares compounds with PfM18AAP inh-1; 2,400 compounds, 28% hits;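 active = mean inhibition over replicate wells above the hit cutoff set for the earlier primary screen, cut at about 29% in these data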;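 note: 0% = median of test compound wells and 100% = 2 mM ZnCl2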
# CTSL1 confirm – counter-screen for PFM18AAP inhibitors: confirmation of human cathepsin L inhibitors. shares compounds with PfM18AAP inh-1. purified cathepsin L1, Z-Leu-Arg-MCA fluorescence. inhibition, % at 5.96 µM. 2,400 tested, under 10 active. AID 2178;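 active = average inhibition across replicates above the hit cutoff set in the earlier primary screen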;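 note: 0% = median of test compound wells and 100% = Z-Phe-Ala-diazomethylketone 1 µM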
# Target sequence (P07711 whole entry, looked up): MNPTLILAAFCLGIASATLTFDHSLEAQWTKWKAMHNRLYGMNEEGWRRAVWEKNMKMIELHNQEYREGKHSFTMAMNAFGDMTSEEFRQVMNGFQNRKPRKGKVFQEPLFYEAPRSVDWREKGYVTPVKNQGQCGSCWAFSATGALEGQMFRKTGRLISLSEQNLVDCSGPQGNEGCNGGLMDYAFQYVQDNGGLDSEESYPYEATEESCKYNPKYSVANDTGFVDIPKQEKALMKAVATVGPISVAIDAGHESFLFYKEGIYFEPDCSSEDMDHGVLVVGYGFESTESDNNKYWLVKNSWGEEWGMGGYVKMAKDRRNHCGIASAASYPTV
# * = called active by the depositor; ? = inconclusive; · = no result shown.
SMILES,Runt-CBFb FRET,Runt-SMMHC FRET,PfM18AAP inh-1,RanGTP-Imp inh,Hck Nef HTS,RBBP9 inh,PfM18AAP inh-2,CTSL1 confirm
COC(=O)[C@H](Cc1ccccc1)NC(=O)NCCc1ccccc1F,·,·,-10,-3,·,·,·,·
O=c1[nH]c2ccc(S(=O)(=O)Nc3ccccc3O)cc2[nH]1,·,·,50*,4,·,·,47*,-1
CCCCN(CC(=O)NC1CCCC1)C(=O)C(=O)Nc1ccc2c(c1)OCCO2,·,·,-6,-2,·,·,·,·
Cc1c(C#N)c(N)nc2c3c(sc12)NC(=O)CC3c1ccc(Cl)cc1 (stereo unspecified),5,8,-4,3,46,8,·,·
COc1ccc(OC)c(C2C(C(=O)c3cccs3)=C(O)C(=O)N2CCN2CCOCC2)c1 (stereo unspecified),·,·,17,2,·,·,·,·
C/C(=N\Nc1cccc(C(=O)O)c1)c1ccc(Cl)s1,2,1,41*,4,-2,7,-46,-1
CC(OC(=O)CNC(=O)c1cccs1)C(=O)Nc1ccc(S(N)(=O)=O)cc1 (stereo unspecified),·,·,·,3,·,·,·,·
COc1ccc(C(=O)NNC2=CC(=O)CC(C)(C)C2)cc1,3,2,47*,33*,-1,-16,27,-1
O=C(C1=NN[C@@H]2C(=O)N(Cc3ccccc3)C(=O)[C@H]12)c1ccc([N+](=O)[O-])cc1,-2,-1,42*,3,-22,-11,-3,8
O=C(O)c1ccccc1C(=O)NNc1ccc(Cl)cc1,0,0,2,5,-1,0,·,·
Cc1nnc(SCC(=O)Nc2ccc(N3CCN(S(C)(=O)=O)CC3)cc2)o1,·,·,-1,-3,·,·,·,·
CCOC(=O)Cc1csc(NC(=O)NC2(C(F)(F)F)Oc3ccc(Cl)cc3O2)n1 (stereo unspecified),9,5,97*,3,3,-5,73*,-2
COc1ccc(C(=O)N/N=C\c2coc3ccccc3c2=O)cc1,0,2,20,2,-162,3,·,·
COc1ccc(Nc2c3c(nc4ccc(C)cc24)CCC3)cc1,·,·,12,2,·,·,·,·
Fc1ccccc1NC(=S)Nn1cnnc1,·,·,75*,-1,·,·,54*,-5
Fc1ccc(C[n+]2csc3ccccc32)cc1,38,74,36*,-3,0,-9,-5,-1
Cc1ccc(S(=O)(=O)NCCNc2ccc([N+](=O)[O-])cc2)cc1,·,·,0,4,·,·,·,·
Cc1cc(C)c2c(n1)SCC(=O)N2CC(=O)Nc1cccc(Cl)c1,·,·,8,2,·,·,·,·
Cc1cccc(Nc2nc(-c3ccc(O)c(O)c3)cs2)n1,·,·,54*,-2,·,·,28,-5
O=C(N/N=C/c1coc2ccccc2c1=O)c1ccccc1Br,0,1,36*,-1,45,-6,-29,0
CCc1ccccc1NC(=O)CC(NCc1ccccc1)C(=O)O (stereo unspecified),·,·,1,-2,·,·,·,·
Cc1sc(NC(=S)Nc2ccc(F)cc2)c(C(N)=O)c1C,44,16,47*,0,25,1,-6,-1
O=C(COC(=O)CSc1ccc(F)cc1)NNC(=O)c1ccc([N+](=O)[O-])cc1,·,·,·,1,·,·,·,·
Cc1cccc(C(=O)NC2CC3CCCC(C2)N3C(=O)Nc2ccccc2)c1 (stereo unspecified),·,·,-5,2,·,·,·,·
O=C1CCCC2=C1C(c1ccc(O)c(O)c1)Nc1ccc3ncccc3c12 (stereo unspecified),48,42,78*,4,34,6,78*,1
SMILES,Runt-CBFb FRET,Runt-SMMHC FRET,PfM18AAP inh-1,RanGTP-Imp inh,Hck Nef HTS,RBBP9 inh,PfM18AAP inh-2,CTSL1 confirm
CCN1CCN(C(=S)c2ccc(Cl)c(Cl)c2)CC1,37,46,45*,-5,2,4,6,0
CCOC(=O)c1cnc2c(C)cc(Cl)cc2c1N1CCN(C)CC1,·,·,2,4,·,·,·,·
C#CCn1c(=NC(=O)c2ccc(S(=O)(=O)N3CCc4ccccc4C3)cc2)sc2cc(S(N)(=O)=O)ccc21,-4,-6,-3,10,27,-15,·,·
C[n+]1cccc(C2C(C#N)=C(N)Oc3c2ccc2ccccc32)c1 (stereo unspecified),-47,-60,38*,-12,13,8,-26,-6
Cc1ccc(CN(C(=O)c2ccc(Cl)c([N+](=O)[O-])c2)C2CCS(=O)(=O)C2)o1 (stereo unspecified),·,·,-3,4,·,·,·,·
CN(C(=O)C1CCCCC1)C1(C)CCS(=O)(=O)C1 (stereo unspecified),·,·,·,1,·,·,·,·
Nc1c(Cl)cc(-c2[nH]c3cc(C(=O)NCCO)ccc3c(=O)c2O)cc1Cl,·,·,40*,0,·,·,-4,1
Cc1ccsc1/C=c1\sc2ncnn2c1=O,0,-2,87*,3,-3,-2,55*,4
Cc1ccccc1NC(=S)c1ccc2ccccc2n1,·,·,41*,-1,·,·,-24,3
Cc1ccc(N2C(=O)c3ccccc3C2C(=O)c2cc(C)ccc2O)cc1 (stereo unspecified),15,1,55*,0,-21,-2,24,2
CN(C)S(=O)(=O)c1cccc(NC(=S)N/N=C/c2ccco2)c1,6,2,13,3,16,-6,·,·

# Bioassay records deposited in PubChem BioAssay by several laboratories.
